Most compounds without a hit are left out; they make up all but 2.5% or so of the library.
NS3 helicase inh: inhibitors of HCV NS3 helicase, primary screen, biochemical, Cy5 molecular beacon fluorescence; 0.56% of 290,000 active; inhibition, % at 10.9 µM; NS3 helicase DNA unwinding; AID 1800, 2009;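 active means inhibition above the mean of all tested compounds plus 3 SD, set per campaign, cut at about 35% in these data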;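 further: 0% = DMSO wells and 100% = thioflavine S control wells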
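Measured by: Cy5 fluorescence, 0 and 60 min reads / Assay system: NS3 helicase fragment of HCV / Control set: low DMSO, high thioflavine S at 110 µM / Times: 1 h reaction at 25 °C, ATP-initiated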
DSG3 Ab inh: inhibitors of pemphigus antibody binding to DSG3, primary screen, biochemical, bead-based, flow cytometry, scFv-GFP; Desmoglein-3 (Homo sapiens), P32926; binding (percent of control), % at 10 µM; DSG3-coupled beads, scFv-anti-DSG3-GFP binding; hits give low values; 0.48% of 310,000 active;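 active means binding more than 3 SD below its plate's average and above zero; inconclusive means below that plate limit but binding exactly zero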;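 further: hits lower antibody fragment binding to DSG3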
SUMO1-SIM PPI: modulators of SUMO1 protein-protein interactions, primary screen, biochemical, uHTS; Small ubiquitin-related modifier 1 (Homo sapiens), P63165; SUMO1 binding to a labelled peptide, TR-FRET, 1 h; inhibition, % at 20 µM; 0.33% of 360,000 active; AID 602429, 2012; in the data active means inhibition above about 37%
DNMT1 inh: human DNMT1 methyltransferase inhibitors, primary screen, biochemical, molecular beacon, fluorescence, HinP1I cleavage, uHTS; inhibition (reported as % activation of signal), % at 10 µM; DNA (cytosine-5)-methyltransferase 1 (Homo sapiens), P26358; 0.83% of 360,000 active; in the data active means inhibition above about 50%
Target sequence (P26358 504-1616 limits assumed): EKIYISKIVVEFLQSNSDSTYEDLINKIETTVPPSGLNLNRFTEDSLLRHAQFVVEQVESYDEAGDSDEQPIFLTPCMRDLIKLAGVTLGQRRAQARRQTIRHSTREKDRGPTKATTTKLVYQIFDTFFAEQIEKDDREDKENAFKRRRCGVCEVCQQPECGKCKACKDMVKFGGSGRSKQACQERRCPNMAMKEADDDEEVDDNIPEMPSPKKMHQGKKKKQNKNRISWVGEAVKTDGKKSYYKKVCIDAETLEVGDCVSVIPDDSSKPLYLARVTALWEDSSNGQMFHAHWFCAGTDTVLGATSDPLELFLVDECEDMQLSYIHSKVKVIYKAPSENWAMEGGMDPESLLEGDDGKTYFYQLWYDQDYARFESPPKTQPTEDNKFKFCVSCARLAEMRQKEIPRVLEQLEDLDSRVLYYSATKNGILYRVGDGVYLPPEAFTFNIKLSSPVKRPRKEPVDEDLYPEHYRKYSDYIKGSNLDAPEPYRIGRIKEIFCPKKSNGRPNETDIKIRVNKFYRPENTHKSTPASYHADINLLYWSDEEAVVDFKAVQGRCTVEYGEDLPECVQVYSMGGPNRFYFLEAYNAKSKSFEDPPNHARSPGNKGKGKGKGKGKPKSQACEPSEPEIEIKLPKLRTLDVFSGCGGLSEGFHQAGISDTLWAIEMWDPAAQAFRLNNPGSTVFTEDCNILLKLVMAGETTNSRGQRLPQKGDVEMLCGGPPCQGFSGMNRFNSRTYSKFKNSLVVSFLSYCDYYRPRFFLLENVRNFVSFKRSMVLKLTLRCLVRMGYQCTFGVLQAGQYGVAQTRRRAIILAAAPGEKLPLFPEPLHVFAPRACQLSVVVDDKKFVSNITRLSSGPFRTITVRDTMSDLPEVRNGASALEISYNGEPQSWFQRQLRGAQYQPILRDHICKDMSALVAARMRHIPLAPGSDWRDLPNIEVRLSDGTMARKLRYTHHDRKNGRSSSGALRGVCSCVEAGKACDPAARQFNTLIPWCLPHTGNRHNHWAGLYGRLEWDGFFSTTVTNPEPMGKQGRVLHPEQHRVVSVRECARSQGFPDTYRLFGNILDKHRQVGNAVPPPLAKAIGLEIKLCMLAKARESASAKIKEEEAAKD
UHRF1 binding: UHRF1 methylated DNA binding inhibitors, primary screen, counter-screen for MBD2 inhibitor project, biochemical, TR-FRET, human UHRF1, single concentration; E3 ubiquitin-protein ligase UHRF1 (Homo sapiens), Q96T88; 0.75% of 370,000 active; inhibition, % at 4.4 µM; UHRF1 binding to methylated oligo; in the data active means inhibition above about 21%;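 further: UHRF1 SRA domain binding a hemimethylated CpG hairpin DNA probe; 0% = median of test compound wells and 100% = reference inhibitor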
MBD2 DNA inh: inhibitors of MBD2 binding to methylated DNA, primary screen, biochemical, TR-FRET, DNA-binding domain, human. MBD2 binding to methylated oligonucleotide. 0.31% of 370,000 active. Methyl-CpG-binding domain protein 2 (Homo sapiens), Q9UBB5. inhibition, % at 4.4 µM; in the data active means inhibition above about 13%
NS3 helicase cf: HCV NS3 helicase inhibitors, retest, confirmation, biochemical, Cy5 molecular beacon fluorescence, triplicate; shares compounds with NS3 helicase inh; NS3 helicase DNA unwinding; inhibition, % at 10.9 µM; 31% of 1,600 active; AID 1943, 2009;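 active means inhibition above the mean of all tested compounds plus 3 SD, cutoff set per campaign, cut at about 36% in these data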
FID counter trip: compounds displacing fluorescent DNA intercalator, artefact control for HCV NS3 helicase inhibitor project, biochemical, FID fluorescence, triplicate. DNA fluorescent intercalator displacement. inhibition, % at 7.9 µM. shares compounds with NS3 helicase inh. 4% of 1,600 active; in the data active means inhibition above about 37%;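 further: 0% = vehicle and 100% = reference compound; higher means more displacement of ethidium bromide from the DNA hairpin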
FID counter DR: compounds displacing fluorescent intercalator from DNA, dose response, counter-screen for HCV NS3 helicase inhibitor project, biochemical, fluorescence. 120 tested, under 10 active. fluorescent intercalator displacement from DNA. IC50, µM. AID 2172, 2009. shares compounds with NS3 helicase inh
DNMT1 interf DR: spectral interference with molecular beacon fluorescence, dose response, artefact control for DNMT1 inhibitor project, biochemical, fluorescent molecular beacon | shares compounds with DNMT1 inh | spectral interference counter-screen | IC50, µM | 200 tested, under 10 active | AID 602382, 2012
DNMT1 inh conf: DNMT1 methyltransferase inhibitor retest, confirmation, biochemical, molecular beacon, fluorescence, single concentration. inhibition, % at 10 µM. 8% of 2,300 active. DNMT1 molecular beacon HinP1I cleavage. shares compounds with DNMT1 inh;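 active means average inhibition of at least 30% in the single-concentration confirmation test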
Beacon interf: counter-screen for DNMT1 inhibitors: spectral interference; shares compounds with DNMT1 inh; DNMT1 molecular beacon spectral interference counterscreen, fluorescence 485/520; activation (fluorescence interference), % at 10 µM; 1% of 2,300 active; AID 602387;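 active means activation of at least 30% at 10 µM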;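 further: DNMT1 catalytic domain with a HinP1I cleavage step and a FAM/dabcyl DNA beacon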
UHRF1 ctr MBD2: UHRF1 methylated DNA binding inhibitors, counter-screen for MBD2 inhibitor project, biochemical, TR-FRET, human UHRF1; shares compounds with MBD2 DNA inh; UHRF1 binding to methylated oligonucleotide; inhibition, % at 4.4 µM; 25% of 1,000 active; AID 720530, 2013; in the data active means inhibition above about 21%;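 further: UHRF1 SRA domain binding a labeled hemimethylated CpG hairpin DNA; 0% = vehicle only and 100% = reference inhibitor with vehicle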
MBD2 confirm: inhibitors of MBD2 binding to methylated DNA, confirmation, biochemical, TR-FRET, DNA-binding domain, human | inhibition, % at 4.4 µM | shares compounds with MBD2 DNA inh | 26% of 1,000 active | TR-FRET MBD2-DBD binding to methylated oligonucleotide; in the data active means inhibition above about 14%
* hit, by the source's call; ? = inconclusive; . = not tested or not shown. Unless noted, how the calls were made is not given here.

SMILES	NS3 helicase inh	DSG3 Ab inh	SUMO1-SIM PPI	DNMT1 inh	UHRF1 binding	MBD2 DNA inh	NS3 helicase cf	FID counter trip	DNMT1 inh conf	Beacon interf	UHRF1 ctr MBD2	MBD2 confirm	others
CCCNC(=O)/C(C#N)=C1\N=C(NC(=O)c2ccco2)c2ccccc21	0.9	102.5	-31.7	-1.0	-4.7	-5.8	.	.	.	.	.	.
CCN(CC)c1ccc(NC(=O)CCS(=O)(=O)c2ccc(Br)cc2)c(C)c1	29.6	103.6	26.8	96.7*	54.1*	25.4*	.	.	42.2*	4.0	63.2*	30.0*	DNMT1 interf DR=>99
Cn1c(SCC(=O)CC(=O)Nc2ccccc2)nnc1-c1ccc(O)cc1	8.0	105.2	3.4	0.1	11.8	2.5	.	.	.	.	.	.
Cc1nccn1CC(=O)c1ccccc1	.	104.4	1.7	0.3	1.2	1.0	.	.	.	.	.	.
NC(=O)c1sc2nc3c(c(-c4ccco4)c2c1N)CCC3	58.4*	110.3	13.1	74.6*	47.3*	14.9*	-27.4	7.8	12.0	11.6	-4.8	-4.7
Cc1ccc(C)c(C(=O)OCC(=O)Nc2cccc(S(=O)(=O)NC3=NCCCCC3)c2)c1	-9.9	98.9	-0.1	-1.5	17.8	16.6*	.	.	.	.	6.4	3.1
O=C(NC(Cc1ccccc1)C(=O)O)/C(=C/c1ccccc1)NC(=O)c1ccccc1 (stereo not drawn)	7.2	103.6	-2.3	3.2	8.5	9.7	.	.	.	.	.	.
O=C(NCCO)c1ccc(Cl)c(Cl)c1	3.0	107.5	-1.7	22.2	2.5	-2.9	.	.	.	.	.	.
NS(=O)(=O)c1ccc(N=Nc2ccc(=O)[nH]c2O)cc1	31.6	86.6	21.7	100.1*	18.6	-4.8	-17.3	13.1	30.0	-1.2	.	.	DNMT1 interf DR=>99
C=CCSC1=N/C(=C\C=C\c2ccco2)C(=O)S1	41.7*	99.6	20.9	97.3*	74.6*	42.7*	50.4*	19.4	2.6	-2.5	39.8*	16.7*	FID counter DR=>79.4
C=CCn1c(SCC(=O)NCCCC)nc2scc(-c3ccco3)c2c1=O	50.1*	?	10.3	99.6*	-2.5	3.7	81.9*	-9.5	1.9	0.9	.	.	FID counter DR=>79.4
COC(=O)C[C@@H]1C[C@H]2c3cc(NC(=O)CC4CC4)ccc3O[C@H]2[C@@H](CO)O1	.	109.3	5.0	8.9	0.6	2.5	.	.	.	.	.	.
O=C(/C=C/c1ccco1)NC(=S)Nc1cccc(C(=O)O)c1	52.1*	101.2	1.9	37.8	70.2*	16.6*	30.1	10.8	.	.	55.5*	18.0*
COc1ccccc1-c1ccc(/C=C2\C=CC(=O)O2)o1	37.0*	107.5	-21.0	32.6	26.8*	15.0*	-5.3	-3.4	.	.	7.7	1.0
O=C(NCc1ccccn1)c1cn(Cc2ccccc2)nn1	3.2	95.7	2.2	3.4	1.4	0.0	.	.	.	.	.	.
COCCNC(=O)c1cc2c(-c3ccc(Cl)cc3)nn(C)c2s1	-11.0	106.2	-2.7	12.8	-5.8	1.5	.	.	.	.	.	.
Cc1onc(-c2ccccc2)c1C(=O)N/N=C/c1cccc(O)c1	12.6	102.7	-1.3	0.9	-4.7	-2.9	.	.	.	.	.	.
COc1ccc(CCNC(=O)c2cc(-c3ccco3)nc3ccccc23)cc1	53.3*	.	.	.	21.1*	16.9*	6.6	-16.9	.	.	15.2	10.8
COc1cc2c(cc1NC(=O)CSc1nnnn1-c1ccccc1)oc1ccccc12	-1.5	103.1	-1.3	52.0*	-0.8	-3.6	.	.	0.8	-3.1	.	.
COC(=O)Nc1sc(C(=O)N(C)C)c(C)c1C(=O)OC	-4.7	100.3	1.4	-0.4	0.2	2.9	.	.	.	.	.	.
CCCSc1nc(C)c(-c2csc(C(C#N)=C3CCCC3)n2)cc1C#N	51.5*	110.5	22.3	92.3*	16.7	16.2*	30.3	30.9	-1.4	-1.6	7.3	6.5
c1coc(-c2nnc3sc(Cc4cccs4)nn23)c1	20.4	92.6	18.9	66.5*	71.3*	18.7*	.	.	0.4	-0.7	8.0	8.8
O=C(CCCN1C(=O)/C(=C/c2ccco2)SC1=S)Nc1ccccc1C(=O)O	45.7*	105.9	75.4*	85.9*	81.7*	26.7*	72.5*	25.9	0.8	-1.8	51.7*	15.8*
CCN(CC)CC#CCC(O)(c1ccccc1)c1ccc(Br)cc1 (stereo not drawn)	-40.4	100.7	3.1	-0.3	-2.6	2.1	.	.	.	.	.	.
CCCCN1Cc2c(nc3cc(-c4ccco4)[nH]n3c2=O)C1=O	49.0*	110.2	3.8	20.9	62.9*	24.8*	-4.0	7.3	.	.	6.9	4.3

From PubChem BioAssay
